Experiments:
[1] = Intrinsic clearance in human liver microsome assessed as per mg of protein; assay type: ADME; conditions: liver microsomes
[2] = molecular target: Metabotropic glutamate receptor 5 (Homo sapiens, UniProt P41594); test: Positive allosteric modulation of human mGluR5 expressed in HEK293 cells assessed as Ca2+ influx by FLIPR assay; assay type: functional, cell-based
In short: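 HEK293 cells stably expressing human mGluR5 d isoform, plated the day before at 25,000 cells/well in DMEM with 10% dialyzed FBS. Loaded 1 h at 37 °C with 4.3 uM Fluo-4 AM in HBSS/20 mM HEPES/1 mM probenecid, pH 7.4, then washed. Eleven-concentration series added, agonist read 1 min; after 15 min, EC20 L-glutamate (final 200-300 nM) added, Ca2+ read 1 min.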

[3] = Ratio of drug level in brain to plasma in rat; assay type: ADME, organism-based; conditions: brain and plasma, read-out: BPR
[4] = Half life in rat; assay type: ADME, organism-based; conditions: in vivo
[5] = Oral bioavailability in rat; assay type: ADME, organism-based; conditions: in vivo
[6] = Clearance in rat plasma; assay type: ADME, organism-based
[7] = Volume of distribution in rat; assay type: ADME, organism-based; conditions: in vivo
[8] = Oral bioavailability in dog; assay type: ADME, organism-based, Canis lupus familiaris; conditions: in vivo
[9] = Half life in dog; assay type: ADME, organism-based, Canis lupus familiaris; conditions: in vivo
[10] = Clearance in dog plasma; assay type: ADME, organism-based, Canis lupus familiaris
[11] = Volume of distribution in dog; assay type: ADME, organism-based, Canis lupus familiaris; conditions: in vivo
[12] = molecular target: Metabotropic glutamate receptor 5 (Rattus norvegicus) (UniProt P31424); test: Displacement of [3H]-MPEP from rat mGluR5
Sequence of Metabotropic glutamate receptor 5 (Rattus norvegicus) (P31424 whole entry, looked up): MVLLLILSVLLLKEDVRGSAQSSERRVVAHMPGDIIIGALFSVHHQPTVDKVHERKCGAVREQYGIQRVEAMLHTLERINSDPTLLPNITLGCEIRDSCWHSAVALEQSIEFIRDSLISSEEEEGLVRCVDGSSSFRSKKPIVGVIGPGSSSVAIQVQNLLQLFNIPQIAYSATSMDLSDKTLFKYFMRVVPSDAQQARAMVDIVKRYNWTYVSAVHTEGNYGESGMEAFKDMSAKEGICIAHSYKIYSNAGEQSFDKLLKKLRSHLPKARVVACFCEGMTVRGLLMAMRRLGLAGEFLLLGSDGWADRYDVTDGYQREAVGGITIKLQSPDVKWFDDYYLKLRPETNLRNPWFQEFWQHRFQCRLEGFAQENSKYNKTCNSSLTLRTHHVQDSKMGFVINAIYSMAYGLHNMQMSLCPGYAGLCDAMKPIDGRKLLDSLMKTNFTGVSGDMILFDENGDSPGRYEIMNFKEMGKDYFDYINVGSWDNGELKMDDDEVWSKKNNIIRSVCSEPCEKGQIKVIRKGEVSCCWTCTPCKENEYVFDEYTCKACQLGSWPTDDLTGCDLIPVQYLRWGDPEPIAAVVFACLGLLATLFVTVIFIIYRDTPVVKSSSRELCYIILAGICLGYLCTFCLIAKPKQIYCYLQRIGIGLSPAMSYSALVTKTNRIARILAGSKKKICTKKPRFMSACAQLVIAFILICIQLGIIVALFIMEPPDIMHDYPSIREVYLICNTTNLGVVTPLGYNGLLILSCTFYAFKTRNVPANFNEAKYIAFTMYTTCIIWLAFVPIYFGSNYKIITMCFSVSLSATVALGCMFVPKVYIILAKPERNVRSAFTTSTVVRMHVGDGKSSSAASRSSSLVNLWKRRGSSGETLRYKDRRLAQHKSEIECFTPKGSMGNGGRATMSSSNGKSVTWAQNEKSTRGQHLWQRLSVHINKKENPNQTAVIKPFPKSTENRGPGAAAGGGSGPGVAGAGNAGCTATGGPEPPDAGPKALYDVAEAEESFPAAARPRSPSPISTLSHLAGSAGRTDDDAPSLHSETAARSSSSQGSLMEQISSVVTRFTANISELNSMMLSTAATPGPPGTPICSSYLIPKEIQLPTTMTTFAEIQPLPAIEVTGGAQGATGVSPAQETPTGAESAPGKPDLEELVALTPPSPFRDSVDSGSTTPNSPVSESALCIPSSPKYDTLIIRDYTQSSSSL

Sequence of Metabotropic glutamate receptor 5 (P41594 whole entry, canonical isoform): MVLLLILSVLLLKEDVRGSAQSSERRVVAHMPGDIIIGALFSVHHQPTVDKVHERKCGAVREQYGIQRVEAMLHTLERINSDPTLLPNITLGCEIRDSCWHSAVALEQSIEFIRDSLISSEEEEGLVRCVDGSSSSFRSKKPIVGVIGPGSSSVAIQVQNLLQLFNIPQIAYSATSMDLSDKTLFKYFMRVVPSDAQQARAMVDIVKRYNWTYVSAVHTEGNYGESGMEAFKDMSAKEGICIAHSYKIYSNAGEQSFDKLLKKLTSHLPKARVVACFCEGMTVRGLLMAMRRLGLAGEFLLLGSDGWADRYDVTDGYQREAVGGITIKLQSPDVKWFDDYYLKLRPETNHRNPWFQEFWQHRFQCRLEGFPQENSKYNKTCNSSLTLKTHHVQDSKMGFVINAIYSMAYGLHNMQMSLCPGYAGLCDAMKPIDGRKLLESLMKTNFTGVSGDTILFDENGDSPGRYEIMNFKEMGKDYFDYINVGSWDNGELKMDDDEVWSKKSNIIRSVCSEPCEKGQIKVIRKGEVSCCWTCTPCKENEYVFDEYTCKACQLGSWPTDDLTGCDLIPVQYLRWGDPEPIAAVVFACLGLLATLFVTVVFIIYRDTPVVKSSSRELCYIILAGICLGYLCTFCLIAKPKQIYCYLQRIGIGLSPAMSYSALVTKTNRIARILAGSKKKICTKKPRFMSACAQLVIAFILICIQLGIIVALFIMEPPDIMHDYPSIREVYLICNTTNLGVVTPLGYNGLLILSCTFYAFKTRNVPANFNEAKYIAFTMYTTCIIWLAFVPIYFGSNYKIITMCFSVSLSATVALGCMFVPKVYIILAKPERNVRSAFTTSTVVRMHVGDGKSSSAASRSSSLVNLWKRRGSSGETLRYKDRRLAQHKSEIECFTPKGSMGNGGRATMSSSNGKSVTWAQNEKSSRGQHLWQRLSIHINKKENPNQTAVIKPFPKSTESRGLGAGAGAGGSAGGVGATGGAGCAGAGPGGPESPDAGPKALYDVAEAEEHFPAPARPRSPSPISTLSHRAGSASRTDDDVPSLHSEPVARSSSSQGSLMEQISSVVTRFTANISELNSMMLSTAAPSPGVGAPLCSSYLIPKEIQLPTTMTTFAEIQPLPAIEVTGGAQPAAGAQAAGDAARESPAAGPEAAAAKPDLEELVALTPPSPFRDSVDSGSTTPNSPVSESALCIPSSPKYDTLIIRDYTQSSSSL

microsomal CLint [1] [µL/min/mg]	EC50 [2] [µM]	Compound	further results
17	1.3	O=C(COCc1ccncc1)N1CCN(c2ccc(Cl)cc2)CC1	–
29	0.55	O=C(COCc1ccncc1)N1CCN(c2ccc(F)cc2Cl)CC1	Kp [3]: 4.6; half-life [4]: 7.3 h; bioavailability [5]: 41%; clearance [6]: 55 mL/min/kg; Vd [7]: 4.8 L/kg; bioavailability [8]: 37%; half-life [9]: 2.9 h; clearance [10]: 38.5 mL/min/kg; Vd [11]: 3.2 L/kg; Ki [12]: 2.37 µM
38	0.6	O=C(COCc1ccncc1)N1CCN(c2ccc(Cl)cc2F)CC1	–
68	0.24	Cc1cc(Cl)ccc1N1CCN(C(=O)COCc2ccncc2)CC1	–
76	0.18	O=C(COCc1ccncc1)N1CCN(c2ccc(Cl)cc2Cl)CC1	–
22	4.6	O=C(COCc1ccncc1)N1CCN(c2ccc(F)cc2F)CC1	–
4	4.2	O=C(COCc1ccncc1)N1CCN(c2cc(Cl)ccn2)CC1	–
41	0.68	O=C(COCc1ccncc1)N1CCC(c2ccc(Cl)cc2)CC1	–
56	0.37	O=C(COCc1ccncc1)N1CCC(c2ccc(F)cc2Cl)CC1	–
96	0.39	O=C(COCc1ccncc1)N1CCC(c2ccc(Cl)cc2Cl)CC1	–
45	0.8	O=C(COCc1ccncc1)N1CCC(F)(c2ccc(Cl)cc2)CC1	–
–	2.1	CC1(c2ccc(Cl)cc2)CCN(C(=O)COCc2ccncc2)CC1	–
–	6.6	O=C(COCc1ccncc1)N1CCC(F)(c2ccc(F)cc2Cl)CC1	–
–	> 10.6	Fc1ccc(C2CCN(C(=S)COCc3ccncc3)CC2)c(Cl)c1	–
–	> 25	Clc1ccc(N2CCN(CCOCc3ccccc3)CC2)c(Cl)c1	–
–	5.3	O=C(CCCc1ccncc1)N1CCN(c2ccc(Cl)cc2Cl)CC1	–
–	8.5	O=C(CNCc1ccncc1)N1CCN(c2ccc(Cl)cc2Cl)CC1	–
–	> 25	CN(CC(=O)N1CCN(c2ccc(Cl)cc2Cl)CC1)Cc1ccncc1	–
–	7.1	O=C(CSCc1ccccc1)N1CCN(c2ccc(Cl)cc2Cl)CC1	–
–	> 25	O=C(CSc1ccccc1)N1CCN(c2ccc(Cl)cc2Cl)CC1	–
–	> 25	C[C@@H](OCc1ccncc1)C(=O)N1CCC(c2ccc(Cl)cc2F)CC1	–

microsomal CLint [1] [µL/min/mg]	EC50 [2] [µM]	Compound	further results
94	0.31	O=C(COCc1ccccn1)N1CCN(c2ccc(Cl)cc2Cl)CC1	–
210	1.09	O=C(COCc1cccnc1)N1CCN(c2ccc(Cl)cc2Cl)CC1	–
4	5.2	O=C(COCc1cnccn1)N1CCN(c2ccc(Cl)cc2Cl)CC1	–
17	2.8	O=C(COCc1ccncn1)N1CCN(c2ccc(Cl)cc2Cl)CC1	–
16	18	O=C(COCc1ncccn1)N1CCN(c2ccc(Cl)cc2Cl)CC1	–
62	0.29	O=C(COCc1cscn1)N1CCN(c2ccc(Cl)cc2Cl)CC1	–
73	1.28	O=C(COCc1cncs1)N1CCN(c2ccc(Cl)cc2Cl)CC1	–
–	7.1	O=C(COCc1ccccc1)N1CCN(c2ccccc2)CC1	–
80	> 10.3	O=C(COCc1nccs1)N1CCN(c2ccc(Cl)cc2Cl)CC1	–
360	0.31	O=C(COCc1cccs1)N1CCN(c2ccc(Cl)cc2Cl)CC1	–
110	0.21	N#Cc1ccc(COCC(=O)N2CCN(c3ccc(Cl)cc3Cl)CC2)s1	–
540	1.1	O=C(COCc1ccccc1)N1CCN(c2ccccc2Cl)CC1	–
310	6.7	O=C(COCc1ccccc1)N1CCN(c2cccc(Cl)c2)CC1	–
290	0.35	O=C(COCc1ccccc1)N1CCN(c2ccc(Cl)cc2)CC1	–
110	1.1	O=C(COCc1ccccc1)N1CCN(c2ccc(F)cc2)CC1	–
450	1.4	O=C(COCc1ccccc1)N1CCN(c2ccc(Cl)cc2Cl)CC1	–
580	0.3	O=C(COCc1ccccc1)N1CCN(c2ccc(F)cc2F)CC1	–
530	0.27	O=C(COCc1ccccc1)N1CCN(c2ccc(F)cc2Cl)CC1	–
130	0.57	O=C(COCc1ccccc1)N1CCN(c2cc(Cl)ccn2)CC1	–
–	> 25	O=C(COCc1ccccc1)N1CCN(c2ccncc2)CC1	–

Reference: ChEMBL document CHEMBL1287773, “4-aryl piperazine and piperidine amides as novel mGluR5 positive allosteric modulators” (Bioorg Med Chem Lett, 2010)
